How the values were obtained:
Macrophage [1] = assay: Inhibition of LPS-induced NO production in ddY mouse macrophages at 10 uM after 20 hrs by Griess reagent assay relative to control; format: functional
Outline: (§1)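 Thioglycolate-elicited peritoneal macrophages from male ddY mice were precultured 1 h; nonadherent cells were washed off. Adherent cells (5 × 10⁵/well, RPMI 1640 with 5% FCS) were exposed 20 h to 10 μg/mL LPS with compound (1–100 μM, 0.5% DMSO final). Nitrite in the medium was measured with Griess reagent. Inhibition = (A−B)/(A−C) × 100 against LPS-only and unstimulated wells; IC50 was read graphically, N = 4, means ± SEM.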

Macrophage [2] = assay: Inhibition of LPS-induced NO production in ddY mouse macrophages at 3 uM after 20 hrs by Griess reagent assay relative to control; format: functional; outline: as §1
Macrophage [3] = assay: Inhibition of LPS-induced NO production in ddY mouse macrophages at 30 uM after 20 hrs by Griess reagent assay relative to control; format: functional; outline: as §1
Macrophage [4] = assay: Inhibition of LPS-induced NO production in ddY mouse macrophages after 20 hrs by Griess reagent assay; format: functional, cell-based; outline: as §1
Macrophage [5] = assay: Inhibition of LPS-induced NO production in ddY mouse macrophages at 100 uM after 20 hrs by Griess reagent assay relative to control; format: functional; outline: as §1
Macrophage [6] = assay: Inhibition of LPS-induced NO production in ddY mouse macrophages at 1 uM after 20 hrs by Griess reagent assay relative to control; format: functional; outline: as §1

In the case of N=C(N)NCCSSCCNC(=N)N [GUANIDINOETHYLDISULFIDE], the inhibition at 10 µM (Macrophage [1]) is reported as 57.9%, the inhibition at 3 µM (Macrophage [2]) is reported as 24.4% and the inhibition at 30 µM (Macrophage [3]) is reported as 89.7%. For the same compound, the IC50 (Macrophage [4]) was 7.4 µM, the inhibition at 100 µM (Macrophage [5]) was 97.9% and the inhibition at 1 µM (Macrophage [6]) was 6.2%.
Work on CO[C@H]1[C@@H](OC)C[C@H](C)[C@@H](OC)C2=CC(=O)C=C(NC(=O)/C(C)=C/C=C/[C@H](OC)[C@@H](OC(N)=O)/C(C)=C/[C@@H]1C)C2=O [HERBIMYCIN] yielded an inhibition at 3 µM (Macrophage [2]) of 77%, an IC50 (Macrophage [4]) of 0.094 µM and an inhibition at 1 µM (Macrophage [6]) of 48%.
With CC(=O)O[C@H]1C=C[C@]23c4cc5c(cc4CN(C[C@@H]2O)[C@H]3C1)OCO5 [YEMENINE A] the inhibition at 10 µM (Macrophage [1]) was 69%, the inhibition at 3 µM (Macrophage [2]) was 38.1% and the inhibition at 30 µM (Macrophage [3]) was 93%. For the same compound, the IC50 (Macrophage [4]) was 4.9 µM, the inhibition at 100 µM (Macrophage [5]) was 98.5% and the inhibition at 1 µM (Macrophage [6]) was 10.4%.
In the case of c1ccc2c(c1)ncc1cc3c(cc12)OCO3 [TRISPHAERIDINE], the inhibition at 10 µM (Macrophage [1]) is reported as -3.4%, the inhibition at 3 µM (Macrophage [2]) is reported as -6.9% and the inhibition at 30 µM (Macrophage [3]) is reported as -7%. It also gave an inhibition at 100 µM (Macrophage [5]) of 0.3% and an inhibition at 1 µM (Macrophage [6]) of -7.1%.
Work on O[C@H]1[C@H]2c3cc4c(cc3CN3CCC(=C[C@@H]1O)[C@H]23)OCO4 [LYCORINE] yielded an inhibition at 10 µM (Macrophage [1]) of 20.6%, an inhibition at 3 µM (Macrophage [2]) of 2.8% and an inhibition at 30 µM (Macrophage [3]) of 54.4%. It also gave an IC50 (Macrophage [4]) of 2.5 µM, an inhibition at 100 µM (Macrophage [5]) of 91.4% and an inhibition at 1 µM (Macrophage [6]) of 0%.
In the case of CO[C@H]1C=C[C@]23c4cc5c(cc4C(O)N(C[C@H]2O)[C@H]3C1)OCO5 (mixture of isomers), the inhibition at 10 µM (Macrophage [1]) is reported as 6.3%, the inhibition at 3 µM (Macrophage [2]) is reported as -23.1% and the inhibition at 30 µM (Macrophage [3]) is reported as 30.3%. The IC50 (Macrophage [4]) was 5.4 µM, the inhibition at 100 µM (Macrophage [5]) was 69.5% and the inhibition at 1 µM (Macrophage [6]) was -11.2%.
In the case of CO[C@H]1C=C[C@@]23c4cc5c(cc4CN(C[C@@H]2O)[C@H]3C1)OCO5, the inhibition at 10 µM (Macrophage [1]) is reported as 30.2%, the inhibition at 3 µM (Macrophage [2]) is reported as 7.8% and the inhibition at 30 µM (Macrophage [3]) is reported as 65.2%. For the same compound, the IC50 (Macrophage [4]) was 1.8 µM, the inhibition at 100 µM (Macrophage [5]) was 86.1% and the inhibition at 1 µM (Macrophage [6]) was 8.1%.
For CNC(=N)NCCC[C@H](N)C(=O)O [TILARGININE], the inhibition at 10 µM (Macrophage [1]) was 15%, the inhibition at 3 µM (Macrophage [2]) was 10.3% and the inhibition at 30 µM (Macrophage [3]) was 34.1%. For the same compound, the IC50 (Macrophage [4]) was 57 µM, the inhibition at 100 µM (Macrophage [5]) was 63.1% and the inhibition at 1 µM (Macrophage [6]) was 5.9%.
O[C@@H]1C=C[C@]23CCN(Cc4cc5c(cc42)OCO5)[C@H]3C1 [VITTATINE] showed an inhibition at 10 µM (Macrophage [1]) of 7.1%, an inhibition at 3 µM (Macrophage [2]) of -12.5% and an inhibition at 30 µM (Macrophage [3]) of 13.1%. The inhibition at 100 µM (Macrophage [5]) was 42.4% and the inhibition at 1 µM (Macrophage [6]) was -0.2%.
In the case of OC1c2cc3c(cc2[C@]24C=C[C@@H](O)C[C@@H]2N1C[C@H]4O)OCO3 (mixture of isomers) [YEMENINE C], the inhibition at 10 µM (Macrophage [1]) is reported as 0.5%, the inhibition at 3 µM (Macrophage [2]) is reported as 1.6% and the inhibition at 30 µM (Macrophage [3]) is reported as 18.3%. For the same compound, the inhibition at 100 µM (Macrophage [5]) was 31.3% and the inhibition at 1 µM (Macrophage [6]) was 9.7%.
O[C@H]1C=C[C@]23c4cc5c(cc4CN(C[C@@H]2O)[C@H]3C1)OCO5 showed an inhibition at 10 µM (Macrophage [1]) of 28.6%, an inhibition at 3 µM (Macrophage [2]) of 7.4% and an inhibition at 30 µM (Macrophage [3]) of 55.6%. For the same compound, the IC50 (Macrophage [4]) was 24 µM, the inhibition at 100 µM (Macrophage [5]) was 82% and the inhibition at 1 µM (Macrophage [6]) was 3.1%.
In the case of O=C(/C=C/c1ccc(O)c(O)c1)OCCc1ccccc1 [CAFFEIC ACID PHENETHYL ESTER], the inhibition at 10 µM (Macrophage [1]) is reported as 68.2%, the inhibition at 3 µM (Macrophage [2]) is reported as 1.4% and the inhibition at 30 µM (Macrophage [3]) is reported as 93.7%. For the same compound, the IC50 (Macrophage [4]) was 15 µM, the inhibition at 100 µM (Macrophage [5]) was 99.6% and the inhibition at 1 µM (Macrophage [6]) was 3.8%.

Reference: ChEMBL document CHEMBL1151246, “New crinine-type alkaloids with inhibitory effect on induction of inducible nitric oxide synthase from Crinum yemense” (J Nat Prod, 2004)
